Measurements as given in paper PMC3269097 (Journal of Medicinal Chemistry, 2011).
Each block holds one compound with its values, some of them ahead of it.

Assays:
[1] = target: GluN1a/GluN2A NMDAR (Rattus norvegicus, UniProt P35439+Q00959); assay type: cell-based
[2] = target: GluN1a/GluN2B NMDAR (Rattus norvegicus, UniProt P35439+Q00960); assay type: cell-based
[3] = target: GluN1a/GluN2C NMDAR (Rattus norvegicus, UniProt P35439+Q00961); assay type: cell-based
[4] = target: GluN1a/GluN2D NMDAR (Rattus norvegicus, UniProt P35439+Q62645); assay type: cell-based
Sequence of GluN1a/GluN2D NMDAR (Rattus norvegicus, UniProt P35439+Q62645) (Q62645 28-1323, other chains not shown): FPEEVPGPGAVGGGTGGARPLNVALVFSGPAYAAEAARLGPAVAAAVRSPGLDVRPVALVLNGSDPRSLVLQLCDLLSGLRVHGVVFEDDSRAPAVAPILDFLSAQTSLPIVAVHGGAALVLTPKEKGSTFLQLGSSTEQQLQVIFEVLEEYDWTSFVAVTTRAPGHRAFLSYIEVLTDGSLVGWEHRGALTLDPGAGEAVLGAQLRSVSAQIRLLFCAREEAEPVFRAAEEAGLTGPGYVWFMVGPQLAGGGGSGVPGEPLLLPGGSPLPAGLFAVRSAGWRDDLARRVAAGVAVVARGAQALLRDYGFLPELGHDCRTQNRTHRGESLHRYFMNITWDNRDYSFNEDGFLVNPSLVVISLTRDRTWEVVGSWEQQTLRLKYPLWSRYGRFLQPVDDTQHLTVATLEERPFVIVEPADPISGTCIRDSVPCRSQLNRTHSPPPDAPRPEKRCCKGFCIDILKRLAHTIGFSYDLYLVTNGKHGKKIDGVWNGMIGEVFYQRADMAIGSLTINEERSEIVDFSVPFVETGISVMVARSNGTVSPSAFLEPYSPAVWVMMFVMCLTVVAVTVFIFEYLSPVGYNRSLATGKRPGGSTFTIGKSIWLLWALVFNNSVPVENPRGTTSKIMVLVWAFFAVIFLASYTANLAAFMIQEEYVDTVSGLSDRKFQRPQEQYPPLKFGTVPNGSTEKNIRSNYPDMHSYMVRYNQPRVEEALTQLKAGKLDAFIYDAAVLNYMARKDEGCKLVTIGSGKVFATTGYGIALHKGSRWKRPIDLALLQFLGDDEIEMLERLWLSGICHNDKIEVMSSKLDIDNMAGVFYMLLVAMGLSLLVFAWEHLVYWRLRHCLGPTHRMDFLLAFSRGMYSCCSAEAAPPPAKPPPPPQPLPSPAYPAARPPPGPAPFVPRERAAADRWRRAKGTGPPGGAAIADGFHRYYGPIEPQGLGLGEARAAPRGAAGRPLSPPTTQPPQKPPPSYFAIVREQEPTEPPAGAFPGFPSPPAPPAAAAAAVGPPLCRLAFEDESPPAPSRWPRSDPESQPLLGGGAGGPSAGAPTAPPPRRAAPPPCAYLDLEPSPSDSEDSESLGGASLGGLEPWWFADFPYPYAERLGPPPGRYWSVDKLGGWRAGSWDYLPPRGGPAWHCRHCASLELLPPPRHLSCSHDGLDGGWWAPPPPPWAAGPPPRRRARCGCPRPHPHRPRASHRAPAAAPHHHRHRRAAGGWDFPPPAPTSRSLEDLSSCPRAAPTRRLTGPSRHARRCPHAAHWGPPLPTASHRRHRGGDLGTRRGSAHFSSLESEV

[5] = target: T1, human GluK1 (Homo sapiens, UniProt P39086); assay type: cell-based; settings: from KB values
T1 sequence (P39086 31-905 isoform P39086-2 limits assumed): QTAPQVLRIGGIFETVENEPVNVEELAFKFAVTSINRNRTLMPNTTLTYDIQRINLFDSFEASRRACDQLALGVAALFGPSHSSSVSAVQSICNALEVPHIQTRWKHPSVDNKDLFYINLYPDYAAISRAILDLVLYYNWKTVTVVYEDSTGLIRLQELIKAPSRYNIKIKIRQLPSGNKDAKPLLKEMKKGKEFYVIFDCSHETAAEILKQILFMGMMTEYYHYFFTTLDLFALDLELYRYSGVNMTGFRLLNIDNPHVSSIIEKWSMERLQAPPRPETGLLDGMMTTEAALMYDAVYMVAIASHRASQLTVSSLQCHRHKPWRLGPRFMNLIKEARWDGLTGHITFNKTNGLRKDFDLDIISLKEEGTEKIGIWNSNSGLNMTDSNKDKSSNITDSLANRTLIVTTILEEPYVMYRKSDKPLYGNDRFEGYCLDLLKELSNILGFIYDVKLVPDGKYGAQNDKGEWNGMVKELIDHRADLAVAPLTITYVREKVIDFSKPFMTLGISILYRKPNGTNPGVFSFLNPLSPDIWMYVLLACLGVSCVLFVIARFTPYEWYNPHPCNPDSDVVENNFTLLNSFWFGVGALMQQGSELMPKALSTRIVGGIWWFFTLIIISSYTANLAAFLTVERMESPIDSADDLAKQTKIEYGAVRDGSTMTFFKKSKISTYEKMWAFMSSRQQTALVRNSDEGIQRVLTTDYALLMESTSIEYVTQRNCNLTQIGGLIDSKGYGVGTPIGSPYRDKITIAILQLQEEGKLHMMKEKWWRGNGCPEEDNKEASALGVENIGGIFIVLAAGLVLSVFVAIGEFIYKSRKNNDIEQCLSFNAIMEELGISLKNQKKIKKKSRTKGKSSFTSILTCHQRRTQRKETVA

[6] = target: T1, human GluK1; assay: Electrophysiological assay; assay type: cell-based; settings: electrophysiological assays
Procedure, shortened: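 Whole-cell patch clamp at −70 mV on HEK293 cells stably expressing homomeric human GluK1 or GluK3. Cells are bathed in HBS pH 7.4 at 20°C and lifted into a piezo-driven theta tube. 30 mM glutamate is applied for 100 ms every 20 s. Antagonist is added to both barrels for about 2 min, giving 5 concentrations per cell, each averaged over 6 sweeps. IC50 values are reported with 95% confidence intervals.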

[7] = tested on: native AMPARs; assay type: cell-based, rat; settings: 100 μM, n=4
Procedure, shortened: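 Field EPSPs in transverse rat hippocampal slices (400 μm), perfused at 29°C. Mossy fibers stimulated via the dentate granule cell layer every 60 s. Responses averaged every 2 min and measured as 20–80% slope. Test compound at 100 μM perfused for 30 min. Results expressed as % of control slope, mean ± s.e.m., n=4, compared by Student's t test.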

[8] = target: wildtype (WT) GluK3 (Homo sapiens, UniProt Q13003); assay: [3H]kainate competition binding to wildtype GluK3 membranes; settings: 18i 100 μM, 300 μM, 1 mM; 20 nM [3H]kainate
Procedure, shortened: (§1)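 Filtration binding on human GluK3a membranes. Wildtype comes from stably transfected HEK293 (hygromycin); the A660S mutant is transiently PEI-transfected for 48 h. Membranes are prepared by hypotonic sonication and washed in 50 mM Tris-citrate pH 7.4. Assay uses 20 nM [3H]kainate, with 1 mM kainate defining non-specific binding. Test compound at 100 μM, 300 μM and 1 mM; three experiments in triplicate.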

[9] = target: GluK3 A660S mutant receptor (Homo sapiens, UniProt Q13003, A691S); assay: [3H]kainate competition binding to GluK3 A660S mutant membranes; settings: 18i 100 μM, 300 μM, 1 mM; 20 nM [3H]kainate; compared with wild type
Procedure, shortened: as §1

[10] = tested on: male Wistar rats with partial saphenous nerve ligation injury (PSNI); assay: Nociceptive behaviour in rats, partial saphenous nerve ligation injury; assay type: in vivo, rat
Procedure, shortened: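 Male Wistar rats (~250 g) habituated to testing, tested before saphenous nerve injury. Test compound or vehicle given i.p. (n=5/group), testing starts 15 min later. Von Frey hairs applied to the plantar hindpaw (≤5 s, five times per paw, both paws); thresholds taken from stimulus-response curves. Radiant-heat withdrawal latency is the mean of three stimulations per paw.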

[11] = target: human GluK2 (Homo sapiens, UniProt Q13002); assay type: cell-based; settings: tested at a concentration of 100 μM
Procedure, shortened: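 HEK293 cells stably expressing homomeric human GluK2(Q), passaged no more than 20 times. Ca2+ influx read by fluorescence plate reader with concanavalin A present. Test compound is added over a range of concentrations, then L-glutamate plus antagonist (final glutamate 10 μM). Curves are fitted with slope fixed at 1 and top/bottom fixed at 100%/0% inhibition. KB is derived from IC50 by Cheng-Prusoff.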

[12] = target: GluN1a/GluN2A NMDAR (Rattus norvegicus, UniProt Q00959); assay type: cell-based; settings: at a concentration of 100 μM
[13] = target: GluN1a/GluN2B NMDAR (Rattus norvegicus, UniProt Q00960); assay type: cell-based; settings: at a concentration of 100 μM
[14] = Solubility observations; assay type: physicochemical; settings: for water solubility: at higher concentrations
[15] = target: GluN1a/GluN2D NMDAR (Rattus norvegicus, UniProt Q62645); assay type: cell-based
Sequence of GluN1a/GluN2D NMDAR (Rattus norvegicus, UniProt Q62645) (Q62645 28-1323, other chains not shown): as the sequence (Q62645 28-1323, other chains not shown) above

[16] = tested on: AMPARs; settings: competition binding assays; ref [5c]; cited from earlier work

Sequence of GluN1a/GluN2B NMDAR (Rattus norvegicus, UniProt P35439+Q00960) (Q00960 27-1482, other chains not shown): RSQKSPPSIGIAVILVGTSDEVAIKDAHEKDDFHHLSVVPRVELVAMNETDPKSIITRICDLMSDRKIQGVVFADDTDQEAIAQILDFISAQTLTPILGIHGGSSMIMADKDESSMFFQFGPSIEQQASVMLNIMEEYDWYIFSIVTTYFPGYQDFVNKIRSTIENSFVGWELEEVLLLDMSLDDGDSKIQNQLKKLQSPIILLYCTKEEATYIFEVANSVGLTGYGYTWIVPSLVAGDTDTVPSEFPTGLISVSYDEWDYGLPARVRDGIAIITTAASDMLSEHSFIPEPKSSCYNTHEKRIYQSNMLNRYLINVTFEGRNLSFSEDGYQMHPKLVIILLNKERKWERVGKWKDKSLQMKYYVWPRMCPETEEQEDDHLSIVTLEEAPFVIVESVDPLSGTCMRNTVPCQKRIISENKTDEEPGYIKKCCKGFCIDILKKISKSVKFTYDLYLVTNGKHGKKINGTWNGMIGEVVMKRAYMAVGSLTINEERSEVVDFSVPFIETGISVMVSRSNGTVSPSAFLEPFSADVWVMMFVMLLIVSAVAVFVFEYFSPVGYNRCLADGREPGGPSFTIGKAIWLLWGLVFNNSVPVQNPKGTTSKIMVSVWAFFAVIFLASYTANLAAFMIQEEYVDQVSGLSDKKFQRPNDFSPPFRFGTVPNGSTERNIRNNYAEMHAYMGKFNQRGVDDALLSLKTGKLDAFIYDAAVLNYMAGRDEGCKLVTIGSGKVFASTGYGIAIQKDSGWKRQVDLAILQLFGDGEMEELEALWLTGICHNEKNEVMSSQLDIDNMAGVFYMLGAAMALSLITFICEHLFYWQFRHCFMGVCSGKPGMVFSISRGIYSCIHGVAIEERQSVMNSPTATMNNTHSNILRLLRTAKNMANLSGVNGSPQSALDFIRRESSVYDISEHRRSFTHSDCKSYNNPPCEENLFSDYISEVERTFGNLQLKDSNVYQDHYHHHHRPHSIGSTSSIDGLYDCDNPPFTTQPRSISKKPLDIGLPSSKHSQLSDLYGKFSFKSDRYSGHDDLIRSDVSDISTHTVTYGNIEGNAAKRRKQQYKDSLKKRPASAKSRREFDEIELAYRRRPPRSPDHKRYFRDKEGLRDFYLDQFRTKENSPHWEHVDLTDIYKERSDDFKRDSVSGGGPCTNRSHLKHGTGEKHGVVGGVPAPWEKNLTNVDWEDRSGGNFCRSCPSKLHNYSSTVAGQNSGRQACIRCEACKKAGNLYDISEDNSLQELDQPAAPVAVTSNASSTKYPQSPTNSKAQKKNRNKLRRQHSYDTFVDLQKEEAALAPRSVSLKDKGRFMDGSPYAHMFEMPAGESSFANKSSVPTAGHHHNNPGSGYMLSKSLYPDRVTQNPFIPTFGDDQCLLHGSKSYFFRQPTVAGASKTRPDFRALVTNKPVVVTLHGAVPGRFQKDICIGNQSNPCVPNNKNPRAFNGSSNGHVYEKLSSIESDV
Sequence of GluN1a/GluN2C NMDAR (Q00961 20-1237, other chains not shown): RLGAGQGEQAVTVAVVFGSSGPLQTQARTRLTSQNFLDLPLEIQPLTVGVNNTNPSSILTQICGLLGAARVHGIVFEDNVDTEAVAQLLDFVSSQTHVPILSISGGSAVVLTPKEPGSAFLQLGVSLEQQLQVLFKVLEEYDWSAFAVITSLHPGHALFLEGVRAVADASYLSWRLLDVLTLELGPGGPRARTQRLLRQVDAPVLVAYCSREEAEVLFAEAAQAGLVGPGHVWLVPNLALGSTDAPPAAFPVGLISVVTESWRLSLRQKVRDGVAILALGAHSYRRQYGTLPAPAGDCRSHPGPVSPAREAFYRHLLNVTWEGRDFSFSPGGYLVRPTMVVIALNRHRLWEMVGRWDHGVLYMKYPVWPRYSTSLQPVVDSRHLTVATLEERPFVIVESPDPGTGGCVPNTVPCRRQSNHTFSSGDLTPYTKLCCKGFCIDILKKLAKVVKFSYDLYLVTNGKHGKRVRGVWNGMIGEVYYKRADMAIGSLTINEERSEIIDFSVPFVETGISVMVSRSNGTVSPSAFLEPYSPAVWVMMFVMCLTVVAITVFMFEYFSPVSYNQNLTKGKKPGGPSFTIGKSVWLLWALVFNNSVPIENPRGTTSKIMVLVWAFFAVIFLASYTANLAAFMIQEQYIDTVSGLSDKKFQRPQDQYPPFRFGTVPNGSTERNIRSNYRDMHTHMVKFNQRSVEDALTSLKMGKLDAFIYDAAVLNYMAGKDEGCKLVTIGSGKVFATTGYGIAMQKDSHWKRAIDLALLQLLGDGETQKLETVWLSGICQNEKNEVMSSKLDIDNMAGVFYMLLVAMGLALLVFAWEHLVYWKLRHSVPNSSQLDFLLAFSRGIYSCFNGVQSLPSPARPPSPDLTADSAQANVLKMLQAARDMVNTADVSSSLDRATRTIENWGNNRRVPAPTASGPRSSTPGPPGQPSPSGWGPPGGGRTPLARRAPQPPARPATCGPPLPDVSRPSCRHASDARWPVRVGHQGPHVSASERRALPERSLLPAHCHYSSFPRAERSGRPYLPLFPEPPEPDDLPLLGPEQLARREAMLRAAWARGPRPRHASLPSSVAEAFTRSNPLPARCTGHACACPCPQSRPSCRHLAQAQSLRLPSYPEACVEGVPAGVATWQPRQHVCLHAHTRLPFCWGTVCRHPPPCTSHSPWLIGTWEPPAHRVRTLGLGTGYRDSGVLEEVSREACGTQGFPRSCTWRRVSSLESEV

- IC50 [1]: > 100 µM
- IC50 [2]: > 100 µM
- IC50 [3]: > 100 µM
- IC50 [4]: > 100 µM
SMILES: O=C(O)c1ccc2cc(C(=O)N3CCN[C@H](C(=O)O)[C@@H]3C(=O)O)ccc2c1 [Compound 19]

SMILES: O=C(O)[C@H]1NCCN(C(=O)c2ccc3cc(I)c4ccccc4c3c2)[C@H]1C(=O)O (relative stereo) [Compound 18i, (2R*,3S*)-1-(9-Iodophenanthrene-3-carbonyl)piperazine-2,3-dicarboxylic acid]
- fold higher affinity for GluK1 compared to 18c [5]: 1.7 fold
- fold lower IC50 for GluK1 versus GluK3 [6]: > 100 fold
- AMPAR mediated fEPSP response in the presence of compound, % of slope ([7]; 30 min perfusion, control 100 ± 2%, mean ± s.e.m.): 99 ± 2%
- antagonist activity on AMPAR mediated EPSPs in CA3 region of the hippocampus [7]: no antagonist activity
- inhibition of [3H]kainate binding to wild type GluK3 [8]: low binding affinity
- inhibition of [3H]kainate binding to A660S point mutant of GluK3 [9]: more potently inhibited
- thermal withdrawal latency to radiant heat ([10]; 30 mg/kg i.p., acute, day 7 after PSNI, n=5 per group): increased thermal withdrawal latency in these animals above baseline values
- mechanical withdrawal threshold (mechanical allodynia) ([10]; 30 mg/kg i.p., acute, day 7 after PSNI, versus vehicle, n=5 per group): completely reversed the drop in mechanical withdrawal threshold
- antinociceptive effects in normal animals ([10]; normal animals before nerve injury (not shown)): exerted antinociceptive effects

SMILES: O=C(O)[C@H]1NCCN(C(=O)c2ccc3c(c2)CCc2ccccc2-3)[C@H]1C(=O)O [Compound 34g]
- GluK2 antagonist activity [11]: no GluK2 antagonist activity

SMILES: O=C(O)[C@H]1NCCN(C(=O)c2ccc3cc(-c4ccccc4)ccc3c2)[C@H]1C(=O)O (relative stereo) [Compound 18d, (2R*,3S*)-1-(6-Phenylnaphthalene-2-carbonyl)piperazine-2,3-dicarboxylic acid]
- IC50 [1]: > 100 µM
- antagonism of GluN2A [12]: 30–37%
- IC50 [2]: > 100 µM
- antagonism of GluN2B [13]: 30–37%
- GluK2 antagonist activity [11]: no GluK2 antagonist activity
- solubility in electrophysiological recording buffer ([14]; 300 μM, room temperature, visible light scattering): insoluble at high concentrations
- water solubility [14]: poor water solubility

SMILES: O=C(O)[C@H]1NCCN(Cc2ccc3c(ccc4ccccc43)c2)[C@H]1C(=O)O [Compound 34f]
- fold lower affinity for GluK1 compared to (±)-4 [5]: 5 fold

SMILES: O=C(O)[C@@H]1NCCN(C(=O)c2ccc3c(ccc4ccccc43)c2)[C@H]1C(=O)O [Compound 34d]
- fold lower affinity for GluK1 compared to (±)-4 [5]: 8 fold

SMILES: O=C(O)[C@H]1NCCN(C(=O)c2ccc3c(ccc4cc(Br)ccc43)c2)[C@H]1C(=O)O [Compound 34e]
- GluK2 antagonist activity [11]: no GluK2 antagonist activity

SMILES: O=C(O)[C@H]1NCCN(C(=O)c2ccc3ccc4ccccc4c3c2)[C@H]1C(=O)O [Compound 5]
- selectivity for GluN2D versus GluK1 ([15]; GluN2D Ki versus GluK1 KB): around 10 fold
- GluK2 antagonist activity [11]: no GluK2 antagonist activity
- inhibition of [3H]AMPA binding [16]: only very weak inhibitors

SMILES: O=C(O)[C@H]1NCCN(C(=O)c2ccc(CCc3ccccc3)cc2)[C@H]1C(=O)O [Compound 21]
- IC50 [1]: > 100 µM
- IC50 [2]: > 100 µM
- IC50 [3]: > 100 µM
- IC50 [4]: > 100 µM
- antagonism of GluN2D ([15]; at a concentration of 100 μM): ~ 10%
- fold lower affinity for GluK1 compared to 34b [5]: approximately 2 fold
- fold lower affinity for GluK1 compared to (±)-4 [5]: 9 fold

SMILES: O=C(O)[C@H]1NCCN(C(=O)c2ccc(C#Cc3ccccc3)cc2)[C@H]1C(=O)O [Compound 18k]
- GluK2 antagonist activity [11]: no GluK2 antagonist activity
- inhibition of [3H]AMPA binding [16]: only very weak inhibitors

SMILES: O=C(O)C1NCCN(C(=O)c2ccc3c(ccc4ccccc43)c2)C1C(=O)O (single isomer, unassigned; (+)) [(+)-4, (+)-1-(Phenanthrene-2-carbonyl)piperazine-2,3-dicarboxylic acid]
- fold lower affinity for GluN2D than the (−)-4 isomer [15]: 50 fold

SMILES: O=C(O)C1NCCN(C(=O)c2ccc3c(ccc4ccccc43)c2)C1C(=O)O (stereo not drawn) [(±)-4]
- GluK2 antagonist activity [11]: no GluK2 antagonist activity

SMILES: O=C(O)[C@H]1NCCN(C(=O)c2ccc(/N=N/c3ccccc3)cc2)[C@H]1C(=O)O [Compound 18l]
- GluK2 antagonist activity [11]: no GluK2 antagonist activity
- inhibition of [3H]AMPA binding [16]: only very weak inhibitors

SMILES: O=C(O)[C@H]1NCCN(C(=O)c2ccc(-c3ccccc3)cc2)[C@H]1C(=O)O [Compound 34b]
- GluK2 antagonist activity [11]: no GluK2 antagonist activity

SMILES: O=C(O)c1ccc(-c2ccc(C(=O)N3CCN[C@H](C(=O)O)[C@@H]3C(=O)O)cc2)cc1 [Compound 20]
- IC50 [2]: > 100 µM
- IC50 [3]: > 100 µM
- fold lower affinity for GluK1 compared to 34b [5]: 5 fold
- water solubility [14]: poor water solubility

SMILES: O=C(O)[C@@H]1[C@H](C(=O)O)NCCN1C(=O)c1ccc2c(ccc3ccccc32)c1 [(−)-4, (−)-1-(Phenanthrene-2-carbonyl)piperazine-2,3-dicarboxylic acid]
- fold higher affinity for GluK1 than the (+)-4 enantiomer [5]: 27 fold
- GluK2 antagonist activity [11]: no GluK2 antagonist activity

SMILES: O=C(O)[C@H]1NCCN(C(=O)c2ccc3cc(I)ccc3c2)[C@H]1C(=O)O (relative stereo) [Compound 18c, (2R*,3S*)-1-(6-Iodonaphthalene-2-carbonyl)piperazine-2,3-dicarboxylic acid]
- GluK2 antagonist activity [11]: no GluK2 antagonist activity

SMILES: O=C(O)[C@H]1NCCN(C(=O)c2ccc3cc(Br)c4ccccc4c3c2)[C@H]1C(=O)O (relative stereo) [Compound 18h, (2R*,3S*)-1-(9-Bromophenanthrene-3-carbonyl)piperazine-2,3-dicarboxylic acid]
- inhibition of [3H]AMPA binding [16]: only very weak inhibitors
